Our source for the Activity and Ka values is ChEMBL document CHEMBL3763129 (Bioorg Med Chem Lett, 2016).

Series [1] deals with ASPC1. Nature of the series: Antiproliferative activity against human AsPC1 cells assessed as cell viability at 10 uM after 48 hrs by MTS assay. In kind it is functional, cell-based. (In general: Tetrazolium dyes change colour on reduction, which living cells bring about.)
The subject of series [2] is BXPC-3. Nature of the series: Antiproliferative activity against human BxPC3 cells assessed as cell viability at 10 uM after 48 hrs by MTS assay. In kind it is functional, cell-based.
Series [3] has as its system MIA PaCa-2. Nature of the series: Antiproliferative activity against human MIAPaCa2 cells assessed as cell viability at 10 uM after 48 hrs by MTS assay. In kind it is functional, cell-based.
In series [4] the target is Proto-oncogene tyrosine-protein kinase Src (Homo sapiens) (UniProt P12931). Nature of the series: Binding affinity to Src kinase SH2 domain (unknown origin) at 25 uM by STD-NMR spectroscopy. The method in brief:
(§1)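 STD-NMR on recombinant SH2 (SUMO-fusion expressed in E. coli Rosetta2, Ni-purified, tag cleaved) in 100% D2O with trace DMSO-d6; 50 ms Gaussian saturation pulse, saturation and delay times 5.0 s, 16 scans with 720 averages; ligand/protein ratio 5:1 or 20:1 depending on compound.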

For series [5], the target named is Calmodulin-1 (Homo sapiens) (UniProt P0DP23). Nature of the series: Binding affinity to human calmodulin by isothermal titration calorimetry. A general note: ITC needs no label: the signal is the heat of the interaction.
In series [6] the target is T1, Calmodulin/Proto-oncogene tyrosine-protein kinase Src (Homo sapiens) (UniProt P12931+P0DP23). Nature of the series: Inhibition of human CaM/Src kinase SH2 domain interaction assessed as apparent association of CaM-Src kinase SH2 domain at 10 fold excess compound concentration by isothermal titration calorimetry. In kind it is protein assay. In short, it runs like this:
(§2)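 ITC at 27°C: SH2 (0.02mM) premixed with compound in DMSO in cell, titrated with CaM (0.2mM, DMSO matched), 20µl per injection, 300 s spacing; both proteins dialyzed overnight in 10mM Bis-Tris pH6.5, 50mM NaCl, 1mM CaCl2, 0.1mM TCEP; recombinant proteins from E. coli, SUMO tag removed.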

The test system of series [7] is ASPC1. Nature of the series: Antiproliferative activity against human AsPC1 cells assessed as cell viability at 0.01 to 10 uM after 48 and 72 hrs by MTS assay. In kind it is functional, cell-based.
Series [8] has as its system BXPC-3. The series can be described thus: Antiproliferative activity against human BxPC3 cells assessed as cell viability at 0.01 to 10 uM after 48 and 72 hrs by MTS assay. In kind it is functional, cell-based.
Series [9] can be described thus: Cytotoxicity against human MCF10A cells assessed as cell viability at 0.01 to 10 uM after 48 and 72 hrs by MTS assay. In kind it is cell-based. Particulars: mcf-10a.
In series [10] the test system is MIA PaCa-2. Nature of the series: Antiproliferative activity against human MIAPaCa2 cells assessed as cell viability at 0.01 to 10 uM after 48 and 72 hrs by MTS assay. In kind it is functional, cell-based.
The nature of series [11]: Cytotoxicity against human MCF10A cells assessed as cell viability at 10 uM after 48 hrs by MTS assay. In kind it is cell-based. To be noted: mcf-10a.
Series [12] addresses T1, Calmodulin/Proto-oncogene tyrosine-protein kinase Src (Homo sapiens). The series can be described thus: Inhibition of human CaM/Src kinase SH2 domain interaction assessed as apparent association of CaM-Src kinase SH2 domain at 25 fold excess compound concentration by isothermal titration calorimetry. In kind it is protein assay. In short, it runs like this: as §2
Series [13] deals with Proto-oncogene tyrosine-protein kinase Src (Homo sapiens) (UniProt P12931). The series can be described thus: Binding affinity to Src kinase SH2 domain (unknown origin) at 100 uM by STD-NMR spectroscopy. The method in brief: as §1
Series [14] relates to MIA PaCa-2. Nature of the series: Cytotoxicity against human MIAPaCa2 cells at 1 to 50 uM after 8 days by calcein-AM staining based fluorescence analysis. In kind it is functional, cell-based. In short, it runs like this:
(§3)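 3D microtumors: 10K MiaPaCa-2 cells in ice-cold HuBiogel (3 mg/ml), 2 mm beads polymerized 5 min at 37C, cultured up to 14 days in DMEM/10% FBS; compound 1–50 µM added every other day (final 5% FBS, 0.5% DMSO); media or DMSO controls; day 1, 7, 14 Calcein-AM (1.0µM) live imaging; proliferation by CellTiter Glo relative to DMSO; 6–8 beads/group.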

The test system of series [15] is MIA PaCa-2. The series can be described thus: Cytotoxicity against human MIAPaCa2 cells at 1 to 50 uM after 8 days by CellTiter Glo assay. In kind it is functional, cell-based. In short, it runs like this: as §3
(In ATP-based viability assays light output follows the ATP content of the culture.)

Calls of active or inactive are those of the source. The rule behind the calls is not given here.

Consider `Cc1ccc(Cc2cnc(NC(=O)c3ccc(-n4ccnc4)cc3)s2)cc1`, for which the outcome in the series on ASPC1 [1], in the series on BXPC-3 [2] and in the series with MIA PaCa-2 [3] was Active.

For `CC/C(=C(\c1ccccc1)c1ccc(OCCN(C)C)cc1)c1ccccc1`, the outcome in the series with ASPC1 [1], in the series on BXPC-3 [2] and with MIA PaCa-2 [3] was Active.

Take `O=C(Nc1ccc(C(=O)O)cc1)Nc1ccc(-c2nc(N3CCOCC3)nc(N3CCOCC3)n2)cc1`: the outcome (in series [4]; with ASPC1 [1]; in the series on ASPC1 [7]; in the series on BXPC-3 [8]; in the series on BXPC-3 [2]; in the series on MIA PaCa-2 [3]) was Active. Also, the outcome in the series on MIA PaCa-2 [10] was Active. The outcome in series [5] was inactive. Besides, the Ka in [6] is 2.49 ×10⁶ /M. In addition, the Activity result in [9] and in [11] was “Toxic” in each case.

Take `COc1ccc(-c2n[nH]c(NC(=O)c3cccc(S(=O)(=O)N4CCc5ccccc54)c3)n2)cc1`: the result in the series on ASPC1 [1], in the series with BXPC-3 [2] and in the series with MIA PaCa-2 [3] was Active. Also, the Activity entry in [11] was “Toxic”.

Consider `Cc1nc2ccccn2c1-c1csc(Nc2ccc(C(=O)O)cc2)n1`, for which the outcome in the series with ASPC1 [1], in the series on BXPC-3 [2] and with MIA PaCa-2 [3] was Active. Moreover, the result in series [5] was inactive. Besides, the Activity entry in series [11] was “Toxic”.

Regarding `N#Cc1ccc(Cc2cnc(NC(=O)CCc3ccc4c(c3)OCO4)s2)cc1`, the outcome with ASPC1 [1], with BXPC-3 [2] and with MIA PaCa-2 [3] was Active. Also, in [11], the Activity result is given as “Toxic”.

With `OC[C@@H]1O[C@H](n2cnc3c(NCc4ccco4)ncnc32)[C@H](O)[C@@H]1O`, the outcome in the series with ASPC1 [1], in the series on ASPC1 [7], in the series on BXPC-3 [8], with BXPC-3 [2], in the series with MIA PaCa-2 [3] and with MIA PaCa-2 [10] was Active. The result in series [13] was Active. In addition, the Ka in series [12] came to 2.03 ×10⁶ /M. Besides, the outcome in [5] was inactive. Besides, the Activity result in series [9] and in series [11] was “Toxic” throughout.

In the case of `O=C1COc2ccc(C(=O)/C=C/c3cc(F)cc4c3OCOC4)cc2N1`, the result in the series on ASPC1 [1], in the series with MIA PaCa-2 [14], in the series on MIA PaCa-2 [15], in the series on BXPC-3 [2] and with MIA PaCa-2 [3] was Active. Also, the result in [5] was inactive. The Activity result in [11] was “Toxic”.
